Experimental data taken from ChEMBL document CHEMBL1144977, “Synthesis of pyrimidinopyridine-triazene conjugates targeted to abl tyrosine kinase” (Bioorg Med Chem Lett, 2003).

Key:
[1] = biological target: Tyrosine-protein kinase ABL (Homo sapiens, UniProt P00519+P42684); assay: Inhibition of Abl tyrosine kinase; format: protein assay
[2] = Alkylating activity (0.1 mM) was determined at pH 7.4; expressed as OD (540n m)/mM of drug); format: ADME; conditions: pH 7.4, 100 µM
Outline: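 Alkylation read as OD at 540 nm per mM of drug. Drug at 0.1 mM was pre-incubated with NBP in TRIS buffer pH 7.4 for 2 h at 37 °C, then triethylamine/acetone was added.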

K562 = assay: Cytotoxic effect in K562 cells; conditions: Homo sapiens

| IC50 [1] | Alkylating activity [2] | Compound | IC50 (K562) |
| --- | --- | --- | --- |
| 0.903 µM | 0.0002 | COCCN=NNc1ccc(C(=O)Nc2cccc(Nc3nccc(-c4cccnc4)n3)c2)cc1 | 16.2 µM |
| > 10 µM | – | Nc1cccc(Nc2nccc(-c3cccnc3)n2)c1 | 21.7 µM |
| 10 µM | – | c1cc(N/N=N/CCN2CCOCC2)cc(Nc2nccc(-c3cccnc3)n2)c1 | 10.1 µM |
| 4.89 µM | – | Nc1ccc(C(=O)Nc2cccc(Nc3nccc(-c4cccnc4)n3)c2)cc1 | 9.88 µM |
| 8.6 µM | – | COCC/N=N/Nc1cccc(Nc2nccc(-c3cccnc3)n2)c1 | 5.39 µM |
| > 10 µM | 0.0002 | Cc1ccc(NC(=O)c2ccc(N)cc2)cc1Nc1nccc(-c2cccnc2)n1 | 68 µM |

Second part, the compound before the results:

| Compound | IC50 [1] | Alkylating activity [2] | IC50 (K562) |
| --- | --- | --- | --- |
| Cc1ccc(NC(=O)c2ccc(/N=N/N(C)C)cc2)cc1Nc1nccc(-c2cccnc2)n1 | 0.1946 µM | 0.0002 | 2.16 µM |
| Cn1nnc2c(C(N)=O)ncn2c1=O [TEMOZOLOMIDE] | > 100 µM | 0.0013 | 156 µM |
| Cc1ccc(NC(=O)c2ccc(CN3CCN(C)CC3)cc2)cc1Nc1nccc(-c2cccnc2)n1 [IMATINIB] | – | – | 0.11 µM |
| Cc1ccc(NC(=O)c2ccc(/N=N/N(C)CCCl)cc2)cc1Nc1nccc(-c2cccnc2)n1 | 0.8496 µM | 0.00014 | 17.4 µM |
| Cc1ccc(NC(=O)c2ccc(N=NN(C)CO)cc2)cc1Nc1nccc(-c2cccnc2)n1 | – | 0.0015 | – |
